From PubChem BioAssay
Sampled rows, rich in hits. Any-hit rate of the full collection: about 1.8%.
TbMetRS inhib: T. brucei MetRS inhibitors, primary screen, biochemical, luminescence. methionyl-tRNA synthetase (Trypanosoma brucei brucei). purified T. brucei MetRS, ATP depletion, Kinase-Glo luminescence. inhibition, % at 11.9 µM. actives 0.4% (n = 360,000);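 active = inhibition above a per-plate cutoff of the control wells' mean inhibition plus 3 SD, cut at about 5.5% in these data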;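 note: 0% = DMSO wells median and 100% = median of wells with control inhibitor compound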
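Dosing: 11.9 µM compound single dose, 0.9% DMSO; Assay system: purified T. brucei MetRS enzyme; Measured by: Kinase-Glo luciferase luminescence reporting remaining unconsumed ATP; Schedule: 15 min plus 2 h at 25 °C.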
PG9 Ab binder: binders of HIV-1 gp120 antibody PG9, primary screen, biochemical, TR-FRET; HIV-1 gp120 / PG9 antibody interaction; TR-FRET gp120-PG9 antibody binding; inhibition, % at 6.7 µM; actives 0.43% (n = 360,000); in the data active = inhibition above about 8.5%
Rin1-Abl PPI inh: inhibitors of Rin1-Abl protein binding, primary screen, biochemical, TR-FRET; inhibition, % at 7.35 µM; actives 0.4% (n = 360,000); Tyrosine-protein kinase ABL1 (Homo sapiens) + Ras and Rab interactor 1 (Homo sapiens), …; AID 588664, 2011; in the data active = inhibition above about 5%, passing the limit was not always enough
NR1D1 modulator: modulators of Rev-erb alpha DNA binding, primary screen, biochemical, FITC-DNA, fluorescence polarization, uHTS. Rev-erbα–FITC-DNA binding, 90 min. activity, % at 10 µM. actives 0.79% (n = 370,000);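 active = activity above about 14%, limit read from the data; passing the limit was not always enough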;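 note: 0% = DMSO wells with 35 nM protein and 100% = DMSO wells with 750 nM protein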
PG9 bind confirm: binders of anti-gp120 antibody PG9, confirmation, biochemical, TR-FRET; shares compounds with PG9 Ab binder; TR-FRET PG9 antibody binding; inhibition, % at 6.7 µM; actives 90% (n = 1,500); AID 651571, 2012; in the data active = inhibition above about 9%
PGV04 counter: binders of control antibody PGV04, counter-screen for PG9 antibody binder project, biochemical, TR-FRET, distinct HIV envelope site; shares compounds with PG9 Ab binder; TR-FRET PGV04 antibody-gp120 binding; inhibition, % at 6.7 µM; actives 95% (n = 1,500); AID 651604, 2012; in the data active = inhibition above about 9.5%
PG9 binder DR: small-molecule binders of antibody PG9, dose response, biochemical, TR-FRET, HIV-1 gp120 antibody; shares compounds with PG9 Ab binder; TR-FRET PG9 antibody-gp120 binding inhibition; IC50, µM; 95 tested, under 10 active; AID 651848, 2012; in the data active = IC50 below about 10 µM
PGV04 DR counter: binders of control antibody PGV04, dose response, counter-screen for PG9 antibody binder project, biochemical, TR-FRET, distinct HIV envelope site. shares compounds with PG9 Ab binder. TR-FRET binding to control antibody PGV04. IC50, µM. actives 20% (n = 95). AID 651937, 2012
PG126 DR counter: binders of control antibody PG126, dose response, counter-screen for PG9 antibody binder project, biochemical, TR-FRET, distinct HIV envelope site; shares compounds with PG9 Ab binder; TR-FRET binding to antibody PG126, counterscreen; IC50, µM; actives 20% (n = 95); AID 651939, 2012
* hit, by the source's call. Cut-off read from the data, not from the text of the source, unless noted: active = IC50 below about 9 µM; inactive = the rest.

Screening Fc1ccc(CN2CCN(c3ncc(Cc4ccccc4)cn3)CC2)c(Cl)c1 returned PG9 Ab binder 0 and NR1D1 modulator -4.
`O=C(CSc1nnc(-c2cccnc2)n1-c1ccc(Cl)cc1)Nc1ccc(S(=O)(=O)Nc2nccs2)cc1` gave NR1D1 modulator 1.
Cn1c(=O)c2cc(S(=O)(=O)N3CCN(CCO)CC3)ccc2n(C)c1=O was read as NR1D1 modulator -5.
`COC(=O)c1cccc(Nc2cc(C)nc(-c3ccccc3O)n2)c1` gave TbMetRS inhib -1, PG9 Ab binder 0, Rin1-Abl PPI inh 0 and NR1D1 modulator 12.
`O=C(O)CCSc1ccc2ccccc2n1` gave TbMetRS inhib 0, PG9 Ab binder 18*, Rin1-Abl PPI inh -80, NR1D1 modulator -3, PG9 bind confirm 19* and PGV04 counter 20*.
For O=C1c2cccc3cccc(c23)N1Cc1ccc(F)cc1 the results were TbMetRS inhib 0, PG9 Ab binder -2, Rin1-Abl PPI inh 3 and NR1D1 modulator 1.
Screening O=C(COc1ccc(F)cc1Cl)N(Cc1nnc(-c2ccccc2Cl)o1)C1CC1 returned TbMetRS inhib -1, PG9 Ab binder 0, Rin1-Abl PPI inh 2 and NR1D1 modulator -6.
CC1CCCC(NC(=O)COC(=O)c2ccc3ccccc3n2)C1C (configuration not stated) was read as TbMetRS inhib 0, PG9 Ab binder 15*, Rin1-Abl PPI inh 1, NR1D1 modulator -5, PG9 bind confirm 24* and PGV04 counter 32*.
Screening COc1cccc(OCCSc2nc3ccccc3c(=O)[nH]2)c1 returned TbMetRS inhib -1, PG9 Ab binder 24*, Rin1-Abl PPI inh 1, NR1D1 modulator 21, PG9 bind confirm 23* and PGV04 counter 31*.
COc1cc(OC)c(NC(=O)CCCNC(=O)Cn2cnc3sc(C)c(C)c3c2=O)cc1Cl was read as TbMetRS inhib 1, PG9 Ab binder 0, Rin1-Abl PPI inh 0 and NR1D1 modulator -4.
COc1cccc(Nc2nc3cc(OC)ccc3cc2C#N)c1 was read as TbMetRS inhib 0, PG9 Ab binder 13*, Rin1-Abl PPI inh 0, NR1D1 modulator 24, PG9 bind confirm 24* and PGV04 counter 25*.
`COc1ccccc1-n1c(=S)[nH]c2c(sc(=S)n2-c2ccccc2C)c1=O` gave TbMetRS inhib -1, PG9 Ab binder -1, Rin1-Abl PPI inh -6 and NR1D1 modulator 4.
O=C(Nc1ccc2oc(-c3ccncc3)nc2c1)c1ccccc1F was read as TbMetRS inhib -1, PG9 Ab binder 23*, Rin1-Abl PPI inh -2, NR1D1 modulator 6, PG9 bind confirm 32* and PGV04 counter 53*.
Screening NS(=O)(=O)c1ccc(NC(=O)c2ccc(-c3ccccc3)cc2)cc1 returned TbMetRS inhib -1, PG9 Ab binder 9.3*, Rin1-Abl PPI inh 1, NR1D1 modulator 3, PG9 bind confirm 13* and PGV04 counter 25*.
`Cc1ccc2c(c1)C1CS(=O)(=O)N(Cc3ccccc3)CN1C2` (configuration not stated) gave NR1D1 modulator 2.
For CCNC(=O)Nc1cc(S(=O)(=O)N2CCOCC2)ccc1N1CCCCC1 the results were TbMetRS inhib 0, PG9 Ab binder -2, Rin1-Abl PPI inh 1 and NR1D1 modulator -2.
`COc1cc(C(=O)Nc2cccc(-c3nc4cc(C)ccc4o3)c2C)cc(OC)c1OC` gave TbMetRS inhib -1, PG9 Ab binder 12*, Rin1-Abl PPI inh 0, NR1D1 modulator 9, PG9 bind confirm 17* and PGV04 counter 27*.
For Cc1ccccc1N1CCN(C2CCCN(C(=O)c3cnsn3)C2)CC1 (configuration not stated) the results were TbMetRS inhib 0, PG9 Ab binder -1, Rin1-Abl PPI inh 0 and NR1D1 modulator -1.
Screening CC(C)[C@H](NC(=O)Cc1ccccc1)C(=O)OCc1cc(=O)n2c(n1)sc1ccccc12 returned TbMetRS inhib 1, PG9 Ab binder 9.6*, Rin1-Abl PPI inh -4, NR1D1 modulator -9, PG9 bind confirm 17* and PGV04 counter 21*.
`O=C(Nc1ccc(F)cc1)c1cc(-c2ccccn2)nc2c(Cl)cccc12` gave TbMetRS inhib 0, PG9 Ab binder 18*, Rin1-Abl PPI inh -1, NR1D1 modulator 5, PG9 bind confirm 33* and PGV04 counter 69*.
Screening O=C1C(=O)N(CCCN2CCOCC2)C(c2ccc(F)cc2)/C1=C(\O)c1ccc2c(c1)OCCO2 (configuration not stated) returned TbMetRS inhib 0, PG9 Ab binder 9.4*, Rin1-Abl PPI inh -5, NR1D1 modulator -4, PG9 bind confirm 21* and PGV04 counter 24*.
`O=C(NCc1ccccc1)C1=C[C@@H](c2csc3ccccc23)C[C@@H](OCCCCO)O1` gave PG9 Ab binder -3 and NR1D1 modulator -6.
COc1ccc(CNC(=O)C2(C)Cc3c(-c4ccc5c(c4)OCO5)ccnc3O2)cc1OC (configuration not stated) was read as TbMetRS inhib 1, PG9 Ab binder -1, Rin1-Abl PPI inh 2 and NR1D1 modulator -1.
`CC1CCCC(NC(=O)COC(=O)c2ccccc2Sc2ccccc2C#N)C1C` (configuration not stated) gave TbMetRS inhib 0, PG9 Ab binder 12*, Rin1-Abl PPI inh -2, NR1D1 modulator 21, PG9 bind confirm 29* and PGV04 counter 48*.
`O=C(O)CCC(=O)N1CCN(c2nc(-c3ccccc3Cl)c3cc(Br)ccc3n2)CC1` gave TbMetRS inhib -1, PG9 Ab binder 11*, Rin1-Abl PPI inh -5, NR1D1 modulator -2, PG9 bind confirm 16* and PGV04 counter 23*.
